Measured values from ChEMBL document CHEMBL1671711, “Serum and cerebrospinal fluid levels of colistin in pediatric patients” (Antimicrob Agents Chemother, 2010).

Columns and labels:
Assay type in all cases: ADME, organism-based
Parameters in all cases: route intravenous
[1] = Drug level in pediatric patient cerebrospinal fluid with gram-negative bacterial infection before initiation of 4.8 mg/kg/day, iv administered every 8 hrs for 7 days by LS/MS/MS analysis; settings: human, in vivo
Procedure, shortened: (§1)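 Trough sampling: blood was drawn immediately before the 20-min IV CMS infusion (every 8 h), and CSF was taken from EVD systems within 1 h before infusion. Samples were stored at −80°C and analysed by LC-MS-MS for colistin, and for CMS via acid hydrolysis with subtraction. CSF was diluted 1:1 with serum. Values are means of two days.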

[2] = Drug level in pediatric patient cerebrospinal fluid with gram-negative bacterial infection assessed as Colistin level at 4.8 mg/kg/day, iv administered every 8 hrs for 7 days measured after 30 mins by LS/MS/MS analysis; settings: human, in vivo, 0.5 h
Procedure, shortened: (§2)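 Children (1 month to 14 years) received CMS in 30 to 50 ml normal saline by 20-min IV infusion every 8 h. CSF was taken from EVD systems alongside blood, after the end of infusion, and stored at −80°C. It was diluted 1:1 with serum, protein-precipitated, and analysed by LC-MS-MS for colistin A plus B against standards in pH 7.4 phosphate-buffered artificial-CSF Ringer with serum. Values are means of two days; course 1 was sampled once.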

[3] = Drug level in pediatric patient cerebrospinal fluid with gram-negative bacterial infection before initiation of 18 mg/kg/day, iv administered every 8 hrs for 42 days by LS/MS/MS analysis; settings: human, in vivo; procedure, shortened: as §1
Serum [4] = assay: Drug level in pediatric patient serum with gram-negative bacterial infection at 10.4 mg/kg/day, iv administered every 8 hrs for 46 days measured after 30 mins by LS/MS/MS analysis; settings: human, in vivo, 0.5 h
Procedure, shortened: (§3)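 Serum was taken 30 min after the end of the 20-min IV CMS infusion (every 8 h) and stored at −80°C. It underwent acid hydrolysis with 1 M H2SO4 for 15–20 min, neutralisation with 1 M NaOH, and precipitation with acetonitrile containing 0.1% TFA. LC-MS-MS colistin before hydrolysis was subtracted from colistin after hydrolysis to give CMS. Values are means of two days.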

Serum [5] = assay: Drug level in pediatric patient serum with gram-negative bacterial infection at 16 mg/kg/day, iv administered every 8 hrs for 93 days measured after 30 mins by LS/MS/MS analysis; settings: human, in vivo, 0.5 h; procedure, shortened: as §3
[6] = Drug level in pediatric patient cerebrospinal fluid with gram-negative bacterial infection at 18 mg/kg/day, iv administered every 8 hrs for 42 days measured after 30 mins by LS/MS/MS analysis; settings: human, in vivo, 0.5 h
Procedure, shortened: (§4)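 CMS was given by 20-min IV infusion in saline every 8 h, and CSF was taken from EVD systems after the end of infusion. The CSF–serum 1:1 mix was treated with 1 M H2SO4 for 15–20 min, then 1 M NaOH, then acetonitrile with 0.1% TFA. CMS was calculated as colistin after hydrolysis minus colistin before hydrolysis, by LC-MS-MS, with CMS controls of 0.25–18.5 μg/ml. Values are means of two days; course 1 was sampled once.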

Serum [7] = assay: Drug level in pediatric patient serum with gram-negative bacterial infection at 16 mg/kg/day, iv administered every 8 hrs for 51 days measured after 30 mins by LS/MS/MS analysis; settings: human, in vivo, 0.5 h; procedure, shortened: as §3
[8] = Drug level in pediatric patient cerebrospinal fluid with gram-negative bacterial infection before initiation of 10.4 mg/kg/day, iv administered every 8 hrs for 46 days by LS/MS/MS analysis; settings: human, in vivo; procedure, shortened: as §1
[9] = Ratio of drug level in cerebrospinal fluid to Serum of pediatric patient with gram-negative bacterial infection assessed as Colistin level at 18 mg/kg/day, iv administered every 8 hrs for 42 days by LS/MS/MS analysis; settings: human, csf
Procedure, shortened: (§5)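 Percentages are the ratio of mean CSF concentration to mean serum concentration from paired samples. Blood was drawn immediately before and 30 min after the 20-min IV CMS infusion (every 8 h); CSF came from EVD systems concurrently. Both were measured by LC-MS-MS, for colistin directly and for CMS after acid hydrolysis. Pairs were repeated on two days.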

Serum [10] = assay: Drug level in pediatric patient serum with gram-negative bacterial infection assessed as Colistin level at 18 mg/kg/day, iv administered every 8 hrs for 42 days measured after 30 mins by LS/MS/MS analysis; settings: human, in vivo, 0.5 h
Procedure, shortened: (§6)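 Blood was drawn 30 min after the end of the 20-min IV CMS infusion, given every 8 h. Serum was separated by centrifugation, stored at −80°C, and assayed by LC-MS-MS for colistin A plus B (interday CV <4.4%, accuracy within ±1.9%). Values are means of two sampling days; course 1 was sampled once.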

[11] = Drug level in pediatric patient cerebrospinal fluid with gram-negative bacterial infection before initiation of 16 mg/kg/day, iv administered every 8 hrs for 51 days by LS/MS/MS analysis; settings: human, in vivo; procedure, shortened: as §1
[12] = Drug level in pediatric patient cerebrospinal fluid with gram-negative bacterial infection before initiation of 16 mg/kg/day, iv administered every 8 hrs for 93 days by LS/MS/MS analysis; settings: human, in vivo; procedure, shortened: as §1
Serum [13] = assay: Drug level in pediatric patient serum with gram-negative bacterial infection assessed as Colistin level at 16 mg/kg/day, iv administered every 8 hrs for 51 days measured after 30 mins by LS/MS/MS analysis; settings: human, in vivo, 0.5 h; procedure, shortened: as §6
Serum [14] = assay: Drug level in pediatric patient serum with gram-negative bacterial infection assessed as Colistin level at 10.4 mg/kg/day, iv administered every 8 hrs for 46 days measured after 30 mins by LS/MS/MS analysis; settings: human, in vivo, 0.5 h; procedure, shortened: as §6
[15] = Ratio of drug level in cerebrospinal fluid to Serum of pediatric patient with gram-negative bacterial infection before initiation of 4.8 mg/kg/day, iv administered every 8 hrs for 7 days by LS/MS/MS analysis; settings: human, csf; procedure, shortened: as §5
[16] = Drug level in pediatric patient cerebrospinal fluid with gram-negative bacterial infection assessed as Colistin level at 16 mg/kg/day, iv administered every 8 hrs for 93 days measured after 30 mins by LS/MS/MS analysis; settings: human, in vivo, 0.5 h; procedure, shortened: as §2
Serum [17] = assay: Drug level in pediatric patient serum with gram-negative bacterial infection assessed as Colistin level at 16 mg/kg/day, iv administered every 8 hrs for 93 days measured after 30 mins by LS/MS/MS analysis; settings: human, in vivo, 0.5 h; procedure, shortened: as §6
[18] = Ratio of drug level in cerebrospinal fluid to Serum of pediatric patient with gram-negative bacterial infection assessed as Colistin level at 4.8 mg/kg/day, iv administered every 8 hrs for 7 days by LS/MS/MS analysis; settings: human, csf; procedure, shortened: as §5
Serum [19] = assay: Drug level in pediatric patient serum with gram-negative bacterial infection before initiation of 16 mg/kg/day, iv administered every 8 hrs for 93 days by LS/MS/MS analysis; settings: human, in vivo; procedure, shortened: as §1
[20] = Drug level in pediatric patient cerebrospinal fluid with gram-negative bacterial infection assessed as Colistin level at 16 mg/kg/day, iv administered every 8 hrs for 51 days measured after 30 mins by LS/MS/MS analysis; settings: human, in vivo, 0.5 h; procedure, shortened: as §2
Serum [21] = assay: Drug level in pediatric patient serum with gram-negative bacterial infection at 4.8 mg/kg/day, iv administered every 8 hrs for 7 days measured after 30 mins by LS/MS/MS analysis; settings: human, in vivo, 0.5 h; procedure, shortened: as §3
[22] = Drug level in pediatric patient cerebrospinal fluid with gram-negative bacterial infection at 10.4 mg/kg/day, iv administered every 8 hrs for 46 days measured after 30 mins by LS/MS/MS analysis; settings: human, in vivo, 0.5 h; procedure, shortened: as §4

In the case of COLISTIN, the Drug uptake [1] is reported as 0.06 µg/mL, the Drug uptake [2] is reported as 0.06 µg/mL and the Drug uptake [3] is reported as 0.04 µg/mL. For the same sequence, the Drug uptake (Serum [4]) was 7.9 µg/mL, the Drug uptake (Serum [5]) was 8.41 µg/mL and the Drug uptake [6] was 0.03 µg/mL. It also gave a Drug uptake (Serum [7]) of 9.89 µg/mL, a Drug uptake [8] of 0.03 µg/mL and a Ratio [9] of 3.2%. The Drug uptake (Serum [10]) was 2.2 µg/mL, the Drug uptake [11] was 0.09 µg/mL and the Drug uptake [12] was 0.38 µg/mL. For the same sequence, the Drug uptake (Serum [13]) was 1.6 µg/mL, the Drug uptake (Serum [14]) was 1.46 µg/mL and the Ratio [15] was 20.6%. The Drug uptake [16] was 0.46 µg/mL, the Drug uptake (Serum [17]) was 1.33 µg/mL and the Ratio [18] was 19.3%. The Drug uptake (Serum [19]) was 0.75 µg/mL, the Drug uptake [20] was 0.11 µg/mL and the Drug uptake (Serum [21]) was 2.86 µg/mL. For the same sequence, the Drug uptake [22] was 0.02 µg/mL.
